{
  "source": "paper PMC9398498",
  "about": "(Gastric Cancer, 2022)",
  "key": {"[1]": {"test_system": "GIST-T1 cells", "experiment": "Cell cycle analysis, GIST-T1", "type": "cell-based", "conditions": "P < 0.01"}, "[2]": {"test_system": "GIST-T1/IMR cells", "experiment": "Cell cycle analysis, GIST-T1/IMR", "type": "cell-based", "conditions": "DMS with IM vs only IM, P < 0.01"}, "[3]": {"test_system": "GIST-T1 and GIST-T1/IMR cells", "experiment": "Cell scratch assay", "type": "cell-based", "conditions": "DMS (10 µM, 5 h) pretreatment then IM (20 µM) vs only IM treatment, P < 0.01"}, "[4]": {"test_system": "GIST-T1 and GIST-T1/IMR cells", "experiment": "Longitudinal migration through uncoated Matrigel", "type": "cell-based", "conditions": "both cell lines", "outline": "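Parental and resistant GIST-T1 cells were grown in RPMI 1640 with 15% FBS at 37 °C, 5% CO2. Vertical migration was scored as the number of cells passing through uncoated Matrigel.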"}, "[5]": {"test_system": "GIST-T1 and GIST-T1/IMR cells", "experiment": "Transwell chamber invasion assay", "type": "cell-based", "conditions": "DMS pretreatment and then IM treatment, within 48 h", "outline": "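Parental and resistant GIST-T1 cells in RPMI 1640 with 15% FBS (37 °C, 5% CO2) were tested in a transwell chamber. Invasion within 48 h was counted as transmembrane cells.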"}, "[6]": {"test_system": "GIST-T1 and GIST-T1/IMR cells", "experiment": "Plate colony formation experiment", "type": "cell-based", "conditions": "P < 0.01"}, "[7]": {"test_system": "GIST-T1 and GIST-T1/IMR cells", "experiment": "Cell apoptosis analysis", "type": "cell-based"}, "[8]": {"test_system": "S1P, SPK1 and ABCC1 protein expression", "experiment": "Western blot of SPK1/S1P proteins", "type": "cell-based", "conditions": "after DMS blockage for 5 h", "outline": "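Lysates of parental and resistant GIST-T1 cells were probed with rabbit polyclonal anti-S1P, anti-SPK1 and anti-β-actin antibodies, plus anti-ABCC1. Bands were visualised by enhanced chemiluminescence.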"}, "[9]": {"test_system": "SPK1", "conditions": "SPK1 compared to SPK2; cited from earlier work"}, "[10]": {"experiment": "Therapeutic drug monitoring", "type": "in vivo, human", "conditions": "400 mg/qd; for concentration at 22 h: both, human, plasma, oral, Plasma concentration", "outline": "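Patients on oral drug 400 mg once daily for over 1 month (steady state) took the dose at about 12:00. Peripheral venous blood was drawn about 10:00 next morning into anticoagulant tubes and centrifuged at 5000 rpm for 5 min. Plasma was stored at −20 °C, protein-precipitated, centrifuged and injected directly for 2D-LC-UV quantitation.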"}, "[11]": {"test_system": "GISTs", "conditions": "cited from earlier work"}, "[12]": {"conditions": "cited from earlier work"}},
  "note": "Where a name gives a salt, the structure may show the parent alone. Read-outs that look alike come from different tables or passages of the source.",
  "data": [
    {"smiles": "CCCCCCCCCCCCC/C=C/[C@@H](O)[C@H](CO)N(C)C", "note": "[DMS, N,N-dimethylsphingosine]", "values": [
      {"measurement": "proportion of G0/G1 phase", "setting": "[1]; GIST-T1, DMS with IM vs only IM", "result": "significantly lower"},
      {"measurement": "proportion of G0/G1 phase", "setting": "[2]", "result": "significantly lower"},
      {"measurement": "scratch healing rate", "setting": "[3]", "result": "significantly decreased"},
      {"measurement": "ability of longitudinal migration", "setting": "[4]; DMS pretreatment with IM", "result": "further block"},
      {"measurement": "number of transmembrane cells", "setting": "[5]", "result": "further reduced dramatically"},
      {"measurement": "Colony formation ability", "setting": "[6]; DMS pretreatment vs IM intervention's group", "result": "further reduced"},
      {"measurement": "apoptosis rate", "setting": "[7]; after DMS interference vs cells without DMS treatment", "result": "significantly higher"},
      {"measurement": "protein levels of S1P, ABCC1 and SPK1", "setting": "[8]", "result": "decreased"},
      {"measurement": "inhibitory activity on sphingosine kinases", "setting": "[9]", "result": "high inhibitory activity on SPK1 compared to SPK2"}
    ]},
    {"smiles": "Cc1ccc(NC(=O)c2ccc(CN3CCN(C)CC3)cc2)cc1Nc1nccc(-c2cccnc2)n1", "note": "[IM, Imatinib mesylate]", "values": [
      {"measurement": "difference between the highest and lowest IM concentration", "setting": "[10]; 29 patients", "result": "more than 12 fold"},
      {"measurement": "concentration at 22 h", "setting": "[10]; OCT1 1022C > T (rs 2282143) CC, n=22", "result": "1510 ± 842", "unit": "ng/mL"},
      {"measurement": "concentration at 22 h", "setting": "[10]; OCT1 1022C > T (rs 2282143) TC, n=7", "result": "1750 ± 1090", "unit": "ng/mL"},
      {"measurement": "concentration at 22 h", "setting": "[10]; OCT1 1222 A > G (rs628031) AA, n=1", "result": 300, "unit": "ng/mL"},
      {"measurement": "concentration at 22 h", "setting": "[10]; OCT1 1222 A > G (rs628031) AG, n=10", "result": "1820 ± 1010", "unit": "ng/mL"},
      {"measurement": "concentration at 22 h", "setting": "[10]; OCT1 1222 A > G (rs628031) GG, n=18", "result": "1500 ± 798", "unit": "ng/mL"},
      {"measurement": "concentration at 22 h", "setting": "[10]; OCT1 1386C > A (rs 622342) AA, n=24", "result": "1580 ± 801", "unit": "ng/mL"},
      {"measurement": "concentration at 22 h", "setting": "[10]; OCT1 1386C > A (rs 622342) AC, n=5", "result": "1490 ± 1380", "unit": "ng/mL"},
      {"measurement": "concentration at 22 h", "setting": "[10]; OCT1 1795G > A (rs6935207) AA, n=8", "result": "961 ± 401", "unit": "ng/mL"},
      {"measurement": "concentration at 22 h", "setting": "[10]; OCT1 1795G > A (rs6935207) AG, n=13", "result": "1860 ± 978", "unit": "ng/mL"},
      {"measurement": "concentration at 22 h", "setting": "[10]; OCT1 1795G > A (rs6935207) GG, n=8", "result": "1700 ± 890", "unit": "ng/mL"},
      {"measurement": "proportion of G0/G1 phase", "setting": "[1]; exposed to IM vs control", "result": "higher proportion"},
      {"measurement": "longitudinal migration capacity", "setting": "[4]; 20 μM of IM for 48 h, P < 0.01", "result": "decreased significantly"},
      {"measurement": "number of colony formation", "setting": "[6]; IM intervention vs control", "result": "significantly less than the control group"},
      {"measurement": "apoptosis rate", "setting": "[7]; GIST-T1 cells treated with IM alone vs control, P < 0.01", "result": "higher than that of the control group"},
      {"measurement": "GISTs patients developing secondary drug resistance", "setting": "[11]; after 1–3 years of IM treatment", "result": "~85", "unit": "%"},
      {"measurement": "pH at which IM tablets dissolve rapidly", "setting": "[12]", "result": "≤ 5.5"}
    ]},
    {"smiles": "CNC(=O)c1cc(Oc2ccc(NC(=O)Nc3ccc(Cl)c(C(F)(F)F)c3)c(F)c2)ccn1", "note": "[regorafenib]", "values": [
      {"measurement": "median PFS", "setting": "[11]; use after sunitinib resistance", "result": 4.8, "unit": "months"},
      {"measurement": "objective response rate", "setting": "[11]; use after sunitinib resistance", "result": 5.5, "unit": "%"}
    ]},
    {"smiles": "CCn1c(=O)c(-c2cc(NC(=O)Nc3ccccc3)c(F)cc2Br)cc2cnc(NC)cc21", "note": "[ripretinib]", "values": [
      {"measurement": "median PFS", "setting": "[11]; phase III trial", "result": 6.3, "unit": "months"},
      {"measurement": "objective response rate", "setting": "[11]; phase III trial", "result": 9, "unit": "%"}
    ]},
    {"smiles": "CCN(CC)CCNC(=O)c1c(C)[nH]c(/C=C2\\C(=O)Nc3ccc(F)cc32)c1C", "note": "[sunitinib]", "values": [
      {"measurement": "median PFS", "setting": "[11]; use after IM resistance", "result": 9.9, "unit": "months"},
      {"measurement": "objective response rate", "setting": "[11]; use after IM resistance", "result": 5.5, "unit": "%"}
    ]}
  ]
}
